# Hits are enriched below; roughly 1.5% of the tested compounds scored in any of these assays.
# PG9 binder – binders of HIV-1 gp120 antibody PG9, primary screen, biochemical, TR-FRET | HIV-1 gp120 / PG9 antibody interaction | TR-FRET gp120-PG9 antibody binding | inhibition, % at 6.7 µM | 360,000 compounds, 0.43% hits | AID 624416, 2012; in the data active = inhibition above about 8.5%
# NR2E3 ag-1 – NR2E3 agonists in two-hybrid cells, primary screen, cell-based, luminescence, CHO-S, Gal4-NCOR/VP16-NR2E3 | Photoreceptor-specific nuclear receptor (Homo sapiens), Q9Y5X4 | luciferase | inhibition of corepressor binding, % at 3.98 µM | 360,000 compounds, 0.35% hits;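 active = inhibition above the mean of all tested compounds plus 3 SD, cut at about 70% in these data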;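 also: 0% = DMSO with NR2E3 transfected cells and 100% = cells lacking NR2E3 construct; higher means lower luciferase signal from less NR2E3 corepressor binding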
# Target sequence (Q9Y5X4 whole entry, looked up, the tested form may be a part): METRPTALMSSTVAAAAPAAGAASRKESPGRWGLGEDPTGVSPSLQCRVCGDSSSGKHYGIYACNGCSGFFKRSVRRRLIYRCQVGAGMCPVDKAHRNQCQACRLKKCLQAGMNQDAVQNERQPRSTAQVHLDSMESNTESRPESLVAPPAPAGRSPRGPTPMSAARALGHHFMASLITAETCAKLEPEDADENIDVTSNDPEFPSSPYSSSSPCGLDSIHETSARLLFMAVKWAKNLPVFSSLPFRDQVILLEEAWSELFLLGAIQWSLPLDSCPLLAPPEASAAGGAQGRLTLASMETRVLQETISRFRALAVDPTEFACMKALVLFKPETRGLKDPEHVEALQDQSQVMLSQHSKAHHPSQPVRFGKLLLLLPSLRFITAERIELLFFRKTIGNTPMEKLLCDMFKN
# NR2E3 ag-2 – inhibitors of NR2E3-RetCOR corepressor binding, primary screen, NR2E3 agonist project, biochemical, TR-FRET, GST-NR2E3, biotin-RetCOR; Photoreceptor-specific nuclear receptor (Homo sapiens), Q9Y5X4; 1536-well; inhibition of corepressor binding, % at 4.78 µM; 320,000 compounds, 0.12% hits; AID 2300, 2010;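 active = percent inhibition above the cutoff of mean plus 3 SD of all tested compounds, set per screening campaign, cut at about 20% in these data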;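 also: 0% = DMSO wells and 100% = biotin wells as full block of FRET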
#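 Test system: GST-NR2E3 and biotin-RetCOR proteins | Quantity: 1.35 nM GST-tagged NR2E3 final | Medium: Tris pH 7.5 | Also added: 7 nM biotin-RetCOR | Dosing: Compound at 4.8 µM, single dose | Timing: 5 h at 4 °C | Detection: Time-resolved FRET | Read-out basis: Percent inhibition | Benchmarks: Biotin wells as high control, 0.6% DMSO wells as low control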
# Rev-erbA mod – modulators of Rev-erb alpha DNA binding, primary screen, biochemical, FITC-DNA, fluorescence polarization, uHTS | Nuclear receptor subfamily 1 group D member 1 (Homo sapiens), P20393 | Rev-erbα–FITC-DNA binding, 90 min | activity, % at 10 µM | 370,000 compounds, 0.79% hits;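 active = activity above about 14%, limit read from the data; passing the limit was not always enough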;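 also: 0% = DMSO wells with 35 nM protein and 100% = DMSO wells with 750 nM protein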
# PG9 binder conf – binders of anti-gp120 antibody PG9, confirmation, biochemical, TR-FRET; TR-FRET PG9 antibody binding; 1,500 compounds, 90% hits; shares compounds with PG9 binder; AID 651571, 2012; inhibition, % at 6.7 µM; in the data active = inhibition above about 9%
# PGV04 counter – binders of control antibody PGV04, counter-screen for PG9 antibody binder project, biochemical, TR-FRET, distinct HIV envelope site. shares compounds with PG9 binder. TR-FRET PGV04 antibody-gp120 binding. inhibition, % at 6.7 µM. 1,500 compounds, 95% hits. AID 651604, 2012; in the data active = inhibition above about 9.5%
# PG9 bind DR – small-molecule binders of antibody PG9, dose response, biochemical, TR-FRET, HIV-1 gp120 antibody; shares compounds with PG9 binder; TR-FRET PG9 antibody-gp120 binding inhibition; IC50, µM; 95 tested, under 10 active; in the data active = IC50 below about 10 µM
# PGV04 DR counter – binders of control antibody PGV04, dose response, counter-screen for PG9 antibody binder project, biochemical, TR-FRET, distinct HIV envelope site | shares compounds with PG9 binder | TR-FRET binding to control antibody PGV04 | IC50, µM | 95 compounds, 20% hits
# PG126 DR counter – binders of control antibody PG126, dose response, counter-screen for PG9 antibody binder project, biochemical, TR-FRET, distinct HIV envelope site | TR-FRET binding to antibody PG126, counterscreen | IC50, µM | AID 651939, 2012 | 95 compounds, 20% hits | shares compounds with PG9 binder
# NR1D1 mod conf – modulators of Rev-erb alpha DNA binding, confirmation, biochemical, FITC-DNA, fluorescence polarization, single point | shares compounds with Rev-erbA mod | AID 1259319, 2017 | 90 min | 3,000 compounds, 61% hits | activation, % at 25 µM;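 active = activation at or above a set limit, or at least 3 SD above the negative control mean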;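 also: 0% = 35 nM protein with DMSO and 100% = 750 nM protein high control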
# RORg counter – modulation of RORgamma DNA binding, dose response, counter-screen for Rev-erb alpha modulator project, biochemical, fluorescence polarization, FITC-DNA. shares compounds with Rev-erbA mod. purified RORgamma protein-FITC-DNA binding. IC50, µM. 910 compounds, 8% hits. AID 1259320, 2017;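 active = Compounds whose fitted half-maximal concentration for disrupting protein-DNA binding is below 10 micromolar; the record names Rev-erb in its text, so the target is in doubt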
# * = called active by the depositor; i = inactive; . = no result shown. Rule as the data show it, unless noted: active = IC50 below about 9 µM; inactive = the rest.
SMILES,PG9 binder,NR2E3 ag-1,NR2E3 ag-2,Rev-erbA mod,PG9 binder conf,PGV04 counter,NR1D1 mod conf,others
COC(=O)[C@H]1C[C@@]2(N3CCCCC3)c3ccccc3N[C@H]2N1S(=O)(=O)c1ccc([N+](=O)[O-])cc1,.,.,.,-4,.,.,.,
CC(C)(C)c1ccc(-c2nnc(SCC(=O)Nc3ccc(Oc4ccccc4)cc3)n2Cc2ccco2)cc1,.,.,.,2,.,.,.,
Cc1c(C(=O)Nc2cccc(S(=O)(=O)N3CCOCC3)c2)oc2ccc(Br)cc12,1,-9,.,16*,.,.,-2,
C=CCn1cnc2sc(C(=O)Nc3ccccc3OC)c(C)c2c1=O,-2,-14,-4,-6,.,.,.,
CCOC(=O)[C@]12CCCC=C1N(CCCOC)C(=O)[C@@H]2CC(=O)N1CCN(C(=O)c2ccco2)CC1,.,.,.,0,.,.,.,
Cc1ccnc(NC(=O)c2cc(-c3ccc(Cl)s3)nc3ccccc23)c1,-4,-33,-4,24*,.,.,-6,
N#Cc1c(N)nc2c3c(sc(=N)c2c1N)NC(=O)CC3c1ccccc1 (stereo not given),57*,-13,8,29*,55*,71*,41*,RORg counter=>40
COc1ccc(Cl)cc1NC(=O)CSc1nc(Nc2ccccc2)nc(N2CCOCC2)n1,-1,8,2,5,.,.,.,
Cc1c(C#N)c(N)nc2c3c(sc12)NC(=O)CC3c1ccc(Cl)cc1 (stereo not given),18*,16,-1,65*,16*,33*,45*,RORg counter=>40
Cc1cc(-c2sccc2Br)nc(-n2cccc2)n1,11*,3,.,50*,23*,32*,27*,
O=C(COC(=O)c1cc2ccccc2oc1=O)Nc1ccc(F)cc1F,15*,-25,-1,1,16*,48*,.,
COC(=O)Cn1c(=NC(=O)c2cc(-c3cccs3)nc3ccccc23)sc2cc(S(N)(=O)=O)ccc21,-2,4,0,3,.,.,.,
COC(=O)C1CN(C2CCCC2)CCS(=O)(=O)N1Cc1cn(Cc2ccc(C)cc2)nn1 (stereo not given),.,.,.,-2,.,.,.,
CC(=O)NC(c1ccc(F)c(F)c1)c1nc(-c2ccc(C)c(C)c2)cs1 (stereo not given),-2,-8,.,1,.,.,.,
Cc1cccc2cc(C#N)c(SCC(=O)Nc3ccccc3N3CCOCC3)nc12,17*,-15,5,48*,17*,39*,44*,RORg counter=>40
COc1ccccc1N1C(=O)C2C(C(=O)c3ccccc3)=NN(c3ccc(Br)cc3)C2C1=O (stereo not given),13*,-5,8,66*,17*,28*,21*,
CC(=O)N[C@@H](C=O)[C@@H](O)[C@@H](O)[C@H](O)CO,.,.,.,-2,.,.,.,
O=C(COC(=O)c1sc2ccccc2c1Cl)Nc1ncc(Cl)cc1Cl,21*,31,5,52*,22*,45*,36*,RORg counter=>40
COc1ccc(S(=O)(=O)Nc2ccc(-n3cccc3)cc2)cc1,-3,-10,2,4,.,.,.,
CC(=O)c1cccc(NC(=O)c2cc(-c3cccs3)on2)c1,24*,0,-1,33*,29*,47*,11,
COc1ccccc1NC(=O)c1ccc(-c2ccc(Br)cc2)o1,2,-14,5,7,.,.,.,
CC(C)Cn1c(N)c(C(=O)CSc2nc3ncc(Cl)cc3[nH]2)c(=O)n(C)c1=O,-2,18,-3,2,.,.,.,
Cc1onc(-c2ccccc2Cl)c1C(=O)Nc1ccc(F)c(F)c1,1,8,2,1,.,.,.,
Cc1ccc(-c2nc3ncccc3o2)cc1NC(=O)c1cc2ccccc2o1,8.9*,-25,1,19*,12*,35*,0,
CCOC(=O)CSc1nc2cc(OCC)ccc2cc1C#N,28*,-114,2,83*,38*,58*,72*,RORg counter=>40
SMILES,PG9 binder,NR2E3 ag-1,NR2E3 ag-2,Rev-erbA mod,PG9 binder conf,PGV04 counter,NR1D1 mod conf,others
O=C(O)c1ccc(N=NNc2cccc([N+](=O)[O-])c2)cc1,-3,-113,1,8,.,.,.,
COC(=O)[C@]1(CNC(C)=O)CC(=O)N(C)[C@@H]1c1ccccc1,.,.,.,3,.,.,.,
COc1cccc(CNS(=O)(=O)c2ccc3c(c2)CCN3C(=O)C2CC2)c1,2,-3,-1,-6,.,.,.,
O=C(NNS(=O)(=O)c1ccc(Cl)cc1)c1cnn(-c2ccccc2)c1-n1cccc1,0,21,-2,10,.,.,.,
Cc1nnc(NC(=O)c2ccc(-c3ccc(Cl)cc3)o2)s1,11*,-3,-5,5,13*,27*,.,
COc1cc(NC(=O)c2ccc(-c3ccc(Br)cc3)o2)ccc1NC(=O)C(C)C,22*,-11,0,37*,41*,30*,16,
Cc1cccc(C)c1NC(=O)CN(C)C(=O)Cn1c(=O)cnc2ccccc21,-1,-45,1,1,.,.,.,
Cc1ccc2nsnc2c1S(=O)(=O)N(Cc1ccco1)Cc1cc2ccc(C)c(C)c2[nH]c1=O,3,-1,.,-5,.,.,.,
O=C(Cn1c(=O)c2cccn2c2ccccc21)NCCc1ccc(Cl)cc1,36*,-25,10,66*,40*,43*,27*,
COc1cccc(NC(=O)C2CCCN2C(=O)Nc2cccc3c2OCO3)c1 (stereo not given),.,.,.,2,.,.,.,
CC(CC(=O)Nc1ccc2c(c1)c(=O)n(C)n2-c1ccc2ccccc2c1)C(F)(F)F (stereo not given),24*,-33,.,20*,17*,24*,22*,
Cc1cccc(C(=O)NNC(=S)NC(=O)c2ccccc2)c1,1,11,-1,-5,.,.,.,
